From ChEMBL document CHEMBL1821580, “Design, synthesis and bioevaluation of novel candidate selective estrogen receptor modulators” (Eur J Med Chem, 2011)
The source made the active and inactive calls. The rule behind the calls is not given here.

How the values were obtained:
CCRF-CEM = assay: Cytostatic activity against human CEM cells after 3 days by coulter counter assay; assay type: functional, cell-based; conditions: 72 h
Procedure, shortened: (§1)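 Tumor cells seeded in 96-well plates and exposed to a range of compound concentrations. Exposure was 2 days for L1210 and 3 days for Molt4/C8 and CEM. Cell number was counted on a Coulter particle counter. IC50 is the concentration inhibiting proliferation by 50%. Run in triplicate.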

L1210 = assay: Cytostatic activity against mouse L1210 cells after 2 days by coulter counter assay; assay type: functional, cell-based; conditions: L1210, 48 h; procedure, shortened: as §1
MOLT-4 = assay: Cytostatic activity against human Molt4/C8 cells after 3 days by coulter counter assay; assay type: functional, cell-based; conditions: MOLT-4, 72 h; procedure, shortened: as §1
MCF7 = assay: Cytotoxicity activity against human MCF7 cells by MTS assay; assay type: functional, cell-based
Procedure, shortened: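 MCF-7 cells in DMEM with 10% heat-inactivated FBS, seeded at 30,000 cells/well in 24-well plates. After compound treatment, viability was read by MTS assay (CellTiter 96 AQueous). Run in triplicate.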

[1] = target: T1, Estrogen receptor (Homo sapiens) (UniProt P03372); assay: Binding affinity to estrogen receptor alpha in human MCF7 cells assessed as NR peptide-ERalpha complex formation at 25 uM by colorimetric ELISA; assay type: cell-based
T1 sequence (whole entry): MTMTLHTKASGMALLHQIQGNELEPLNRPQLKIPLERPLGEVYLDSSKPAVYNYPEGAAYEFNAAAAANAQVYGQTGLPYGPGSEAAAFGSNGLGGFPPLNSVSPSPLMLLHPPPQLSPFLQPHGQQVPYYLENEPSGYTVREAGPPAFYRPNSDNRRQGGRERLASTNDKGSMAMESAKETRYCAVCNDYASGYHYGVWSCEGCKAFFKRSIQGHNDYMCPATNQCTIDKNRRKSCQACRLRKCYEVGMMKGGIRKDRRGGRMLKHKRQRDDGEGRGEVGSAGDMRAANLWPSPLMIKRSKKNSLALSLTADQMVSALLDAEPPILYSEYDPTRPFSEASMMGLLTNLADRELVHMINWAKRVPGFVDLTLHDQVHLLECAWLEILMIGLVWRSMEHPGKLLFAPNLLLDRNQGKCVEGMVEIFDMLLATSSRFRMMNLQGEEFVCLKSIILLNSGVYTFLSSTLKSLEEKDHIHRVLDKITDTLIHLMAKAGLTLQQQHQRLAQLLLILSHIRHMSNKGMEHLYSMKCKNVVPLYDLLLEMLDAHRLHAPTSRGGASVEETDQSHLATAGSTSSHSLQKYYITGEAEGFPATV

[2] = target: T1, Estrogen receptor (Homo sapiens); assay: Binding affinity to estrogen receptor alpha in human MCF7 cells assessed as NR peptide-ERalpha complex formation at 2.5 uM by colorimetric ELISA; assay type: cell-based

Row | Activity [1] | Activity [2] | SMILES | IC50 (CCRF-CEM) | IC50 (L1210) | IC50 (MOLT-4) | IC50 (MCF7)
1 |  |  | Oc1ccc2ccccc2c1C(c1ccccc1)N1CCC(O)CC1 (configuration not stated) | 36 µM | 50 µM | 43 µM | 
2 |  |  | COc1ccc(C(c2c(O)ccc3ccccc23)N2CCC(O)CC2)cc1 (configuration not stated) | 14 µM | 42 µM | 35 µM | 
3 |  |  | Oc1ccc2ccccc2c1C(c1ccc(Cl)c(Cl)c1)N1CCC(O)CC1 (configuration not stated) | 17 µM | 43 µM | 36 µM | 
4 |  |  | CC(=O)OC1CCN(C(c2ccc3c(c2)OCO3)c2c(O)ccc3ccccc23)CC1 (configuration not stated) | 51 µM | 48 µM | 69 µM | 
5 |  |  | CC(=O)OC1CCN(C(c2ccccn2)c2c(O)ccc3ccccc23)CC1 (configuration not stated) | 55 µM | 92 µM | 49 µM | 
6 |  |  | CN(C)CCOc1ccc(Cc2c(O)ccc3ccccc23)cc1 |  |  |  | 10.2 µM
7 |  |  | CCN(CC)CCOc1ccc(Cc2c(O)ccc3ccccc23)cc1 |  |  |  | 6.2 µM
8 |  |  | CC(C)N(CCOc1ccc(Cc2c(O)ccc3ccccc23)cc1)C(C)C |  |  |  | 7.54 µM
9 |  |  | Oc1ccc2ccccc2c1Cc1ccc(OCCN2CCCC2)cc1 |  |  |  | 6.71 µM
10 |  |  | Oc1ccc2ccccc2c1Cc1ccc(OCCN2CCCCC2)cc1 |  |  |  | 6.82 µM
11 |  |  | Oc1ccc2ccccc2c1Cc1ccc(OCCN2CCOCC2)cc1 |  |  |  | > 25 µM
12 | Active | Active | CC1CCN(CCOc2ccc(Cc3c(O)ccc4ccccc34)cc2)CC1 |  |  |  | 4.38 µM
13 |  |  | Oc1ccc2ccccc2c1Cc1ccc(OCCN2CCCCCC2)cc1 |  |  |  | 6.21 µM
14 |  |  | CN(C)CCOc1ccc(C(c2c(O)ccc3ccccc23)N2CCC(O)CC2)cc1 (racemic) |  |  |  | 22.6 µM
15 |  |  | CCN(CC)CCOc1ccc(C(c2c(O)ccc3ccccc23)N2CCC(O)CC2)cc1 (racemic) |  |  |  | 19 µM
16 |  |  | CC(C)N(CCOc1ccc(C(c2c(O)ccc3ccccc23)N2CCC(O)CC2)cc1)C(C)C (racemic) |  |  |  | 52.3 µM
17 |  |  | Oc1ccc2ccccc2c1C(c1ccc(OCCN2CCCC2)cc1)N1CCC(O)CC1 (racemic) |  |  |  | 37.5 µM
18 |  |  | Oc1ccc2ccccc2c1C(c1ccc(OCCN2CCCCC2)cc1)N1CCC(O)CC1 (racemic) |  |  |  | 36.4 µM

Row | Activity [1] | Activity [2] | SMILES | IC50 (CCRF-CEM) | IC50 (L1210) | IC50 (MOLT-4) | IC50 (MCF7)
19 |  |  | Oc1ccc2ccccc2c1C(c1ccc(OCCN2CCOCC2)cc1)N1CCC(O)CC1 (racemic) |  |  |  | 424 µM
20 |  |  | Oc1ccc2ccccc2c1C(c1ccncc1)N1CCC(O)CC1 (single isomer, unassigned; (+)) | 133 µM | 154 µM | 107 µM | 
21 |  |  | Oc1ccc2ccccc2c1C(c1ccccn1)N1CCC(O)CC1 (single isomer, unassigned; (+)) | 54 µM | 118 µM | 52 µM | 
22 |  |  | CC(=O)OC1CCN(C(c2ccccc2)c2c(O)ccc3ccccc23)CC1 (single isomer, unassigned; (+)) | 31 µM | 58 µM | 38 µM | 
23 |  |  | CC(=O)OC1CCN(C(c2ccc(F)cc2)c2c(O)ccc3ccccc23)CC1 (single isomer, unassigned; (+)) | 27 µM | 45 µM | 40 µM | 
24 |  |  | CC(=O)OC1CCN(C(c2ccc(Cl)cc2)c2c(O)ccc3ccccc23)CC1 (single isomer, unassigned; (+)) | 28 µM | 41 µM | 35 µM | 
25 |  |  | CC(=O)OC1CCN(C(c2ccc(C)cc2)c2c(O)ccc3ccccc23)CC1 (single isomer, unassigned; (+)) | 35 µM | 45 µM | 47 µM | 
26 |  |  | COc1ccc(C(c2c(O)ccc3ccccc23)N2CCC(OC(C)=O)CC2)cc1 (single isomer, unassigned; (+)) | 22 µM | 43 µM | 42 µM | 
27 |  |  | CC(=O)OC1CCN(C(c2ccc(Cl)c(Cl)c2)c2c(O)ccc3ccccc23)CC1 (single isomer, unassigned; (+)) | 15 µM | 31 µM | 34 µM | 
28 |  |  | COc1ccc(C(c2c(O)ccc3ccccc23)N2CCC(OC(C)=O)CC2)cc1OC (single isomer, unassigned; (+)) | 24 µM | 48 µM | 12 µM | 
29 |  |  | Oc1ccc2ccccc2c1C(c1ccc(F)cc1)N1CCC(O)CC1 (single isomer, unassigned; (-)) | 24 µM | 44 µM | 41 µM | 
30 |  |  | Oc1ccc2ccccc2c1C(c1ccc(Cl)cc1)N1CCC(O)CC1 (single isomer, unassigned; (-)) | 19 µM | 46 µM | 33 µM | 
31 |  |  | Cc1ccc(C(c2c(O)ccc3ccccc23)N2CCC(O)CC2)cc1 (single isomer, unassigned; (-)) | 29 µM | 44 µM | 39 µM | 
32 |  |  | COc1ccc(C(c2c(O)ccc3ccccc23)N2CCC(O)CC2)cc1OC (single isomer, unassigned; (-)) | 25 µM | 50 µM | 18 µM | 
33 |  |  | Oc1ccc2ccccc2c1C(c1ccc2c(c1)OCO2)N1CCC(O)CC1 (single isomer, unassigned; (-)) | 37 µM | 45 µM | 44 µM | 
34 |  |  | CC(=O)OC1CCN(C(c2ccncc2)c2c(O)ccc3ccccc23)CC1 (single isomer, unassigned; (-)) | 79 µM | 80 µM | 59 µM | 
35 |  |  | CC/C(=C(\c1ccccc1)c1ccc(OCCN(C)C)cc1)c1ccccc1 [TAMOXIFEN] |  |  |  | 31 µM
